ChEMBL document CHEMBL4340532, “Design, synthesis, and biological evaluation of novel 2'-deoxy-2'-fluoro-2'-C-methyl 8-azanebularine derivatives as potent anti-HBV agents” (Bioorg Med Chem Lett, 2019)

Assays:
[1] = Cytotoxicity against human HepG2 cells supplemented with fresh medium containing compound every 3 days for 9 days measured post-last dose by MTT assay; type: cell-based
Method in brief: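 HepG2 cells were exposed to compound for 3 or 9 days and viability was read by MTT assay. CC50 is the concentration causing 50% cytotoxicity. Results are mean ± SD of three experiments.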

Hepatitis B virus [2] = experiment: Antiviral activity against Hepatitis B virus infected in human HepG2.2.15 cells assessed as inhibition of HBeAg secretion at 20 uM supplemented with fresh medium containing compound every 3 days for 6 days and measured on day 9 by ELISA relative to control; type: functional
Method in brief: (§1)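 HepG2.2.15 cells were exposed to compound for up to 9 days. The initial screen used 20 µM for 9 days, with lamivudine (20 µM) as positive control. Follow-up used 10, 20 or 40 µM sampled at days 3, 6 and 9. HBsAg and HBeAg were quantified in culture supernatant by ELISA and compared with a no-drug control. Results are mean ± SD of three experiments.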

Hepatitis B virus [3] = experiment: Antiviral activity against Hepatitis B virus infected in human HepG2.2.15 cells assessed as inhibition of HBsAg secretion at 20 uM supplemented with fresh medium containing compound every 3 days for 6 days and measured on day 9 by ELISA relative to control; type: functional; method in brief: as §1
Hepatitis B virus [4] = experiment: Antiviral activity against Hepatitis B virus infected in human HepG2.2.15 cells assessed as inhibition of intracellular HBV DNA replication at 20 uM measured on day 3 by FQ-PCR analysis relative to control; type: functional; conditions: HepG2.2.15, 72 h
Method in brief: (§2)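 HepG2.2.15 cultures were treated at 10, 20 or 40 µM for 3, 6 and 9 days. Both intracellular and extracellular HBV DNA levels were then determined and compared with untreated cells.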

Hepatitis B virus [5] = experiment: (§3) Antiviral activity against Hepatitis B virus infected in human HepG2.2.15 cells assessed as inhibition of intracellular HBV DNA replication at 20 uM supplemented with fresh medium containing compound every 3 days for 6 days measured post-last dose by FQ-PCR analysis relative to control; type: functional; method in brief: as §2
Hepatitis B virus [6] = experiment: (§4) Antiviral activity against Hepatitis B virus infected in human HepG2.2.15 cells assessed as inhibition of intracellular HBV DNA replication at 20 uM supplemented with fresh medium containing compound every 3 days for 9 days measured post-last dose by FQ-PCR analysis relative to control; type: functional; method in brief: as §2
Hepatitis B virus [7] = experiment: Antiviral activity against Hepatitis B virus infected in human HepG2.2.15 cells assessed as inhibition of extracellular HBV DNA replication at 20 uM measured on day 3 by FQ-PCR analysis relative to control; type: functional; conditions: HepG2.2.15, 72 h; method in brief: as §2
Hepatitis B virus [8] = experiment: (§5) Antiviral activity against Hepatitis B virus infected in human HepG2.2.15 cells assessed as inhibition of extracellular HBV DNA replication at 20 uM supplemented with fresh medium containing compound every 3 days for 6 days measured post-last dose by FQ-PCR analysis relative to control; type: functional; method in brief: as §2
Hepatitis B virus [9] = experiment: (§6) Antiviral activity against Hepatitis B virus infected in human HepG2.2.15 cells assessed as inhibition of extracellular HBV DNA replication at 20 uM supplemented with fresh medium containing compound every 3 days for 9 days measured post-last dose by FQ-PCR analysis relative to control; type: functional; method in brief: as §2
Hepatitis B virus [10] = experiment: Antiviral activity against lamivudine-resistant Hepatitis B virus harboring L180M/M204V mutant infected in human HepG2.2.15 cells assessed as inhibition of intracellular HBV DNA replication at 20 uM measured on day 3 by FQ-PCR analysis relative to control; type: functional; conditions: HepG2.2.15, 72 h
Method in brief: (§7)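 Lamivudine-resistant cell line transfected with the L180M/M204V mutant, exposed to 10, 20 or 40 µM for 3, 6 or 9 days. Intracellular and extracellular HBV DNA levels measured.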

Hepatitis B virus [11] = experiment: as §3, with “against lamivudine-resistant” for “against”, “virus harboring L180M/M204V mutant” for “virus”; type: functional; method in brief: as §7
Hepatitis B virus [12] = experiment: as §4, with “against lamivudine-resistant” for “against”, “virus harboring L180M/M204V mutant” for “virus”; type: functional; method in brief: as §7
Hepatitis B virus [13] = experiment: Antiviral activity against lamivudine-resistant Hepatitis B virus harboring L180M/M204V mutant infected in human HepG2.2.15 cells assessed as inhibition of extracellular HBV DNA replication at 20 uM measured on day 3 by FQ-PCR analysis relative to control; type: functional; conditions: HepG2.2.15, 72 h; method in brief: as §7
Hepatitis B virus [14] = experiment: as §5, with “against lamivudine-resistant” for “against”, “virus harboring L180M/M204V mutant” for “virus”; type: functional; method in brief: as §7
Hepatitis B virus [15] = experiment: as §6, with “against lamivudine-resistant” for “against”, “virus harboring L180M/M204V mutant” for “virus”; type: functional; method in brief: as §7

| Compound | CC50 at 216 h [1] | inhibition (INH) (Hepatitis B virus [2]) | inhibition (INH) (Hepatitis B virus [3]) | inhibition at 20 µM (Hepatitis B virus [4]) | inhibition (INH) (Hepatitis B virus [5]) | inhibition (INH) (Hepatitis B virus [6]) | inhibition at 20 µM (Hepatitis B virus [7]) | inhibition (INH) (Hepatitis B virus [8]) | inhibition (INH) (Hepatitis B virus [9]) | inhibition at 20 µM (Hepatitis B virus [10]) | inhibition (INH) (Hepatitis B virus [11]) | inhibition (INH) (Hepatitis B virus [12]) | inhibition at 20 µM (Hepatitis B virus [13]) | inhibition (INH) (Hepatitis B virus [14]) | inhibition (INH) (Hepatitis B virus [15]) |
| --- | --- | --- | --- | --- | --- | --- | --- | --- | --- | --- | --- | --- | --- | --- | --- |
| CNc1ncnc2c1nnn2[C@@H]1O[C@H](CO)[C@@H](O)[C@@]1(C)F | > 600 µM | 24.4% | 20.1% | – | – | – | – | – | – | – | – | – | – | – | – |
| C[C@@]1(F)[C@H](O)[C@@H](CO)O[C@H]1n1nnc2c(=O)[nH]cnc21 | > 600 µM | 7.4% | 8.5% | – | – | – | – | – | – | – | – | – | – | – | – |
| Nc1ccn([C@@H]2CS[C@H](CO)O2)c(=O)n1 [LAMIVUDINE] | – | 39.6% | 42.4% | 47.4% | 69.7% | 77.9% | 32.7% | 54.1% | 78.6% | 6.3% | 7.9% | 11.2% | 4.1% | 8.4% | 19.3% |
